Laboratory results reported in ChEMBL document CHEMBL3797186, “Single Residue Substitutions That Confer Voltage-Gated Sodium Ion Channel Subtype Selectivity in the NaV1.7 Inhibitory Peptide GpTx-1” (J Med Chem, 2016).
Positions of bridges follow the written chain, without caps; N, C: chain ends. Non-standard residues stand in square brackets, D forms with d. Residues, ends and D or L forms follow the SMILES beside them. 1Nal = N[C@@H](Cc1cccc2ccccc12)C(=O)O

Assays:
[1] = target: Sodium channel protein type 5 subunit alpha (Homo sapiens, UniProt Q14524); assay: Inhibition of human Nav1.5 expressed in HEK293 cells assessed as inward peak current by ion-works quattro patch clamp electrophysiology method; format: cell-based
Outline: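 Stable HEK293 line expressing human NaV1.5, recorded by population patch clamp on the IonWorks Quattro.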

[2] = target: Sodium channel protein type 9 subunit alpha (Homo sapiens, UniProt Q15858); assay: Inhibition of human Nav1.7 expressed in HEK293 cells assessed as inward peak current by ion-works quattro patch clamp electrophysiology method; format: cell-based
Sodium channel protein type 9 subunit alpha, sequence (Q15858 whole entry): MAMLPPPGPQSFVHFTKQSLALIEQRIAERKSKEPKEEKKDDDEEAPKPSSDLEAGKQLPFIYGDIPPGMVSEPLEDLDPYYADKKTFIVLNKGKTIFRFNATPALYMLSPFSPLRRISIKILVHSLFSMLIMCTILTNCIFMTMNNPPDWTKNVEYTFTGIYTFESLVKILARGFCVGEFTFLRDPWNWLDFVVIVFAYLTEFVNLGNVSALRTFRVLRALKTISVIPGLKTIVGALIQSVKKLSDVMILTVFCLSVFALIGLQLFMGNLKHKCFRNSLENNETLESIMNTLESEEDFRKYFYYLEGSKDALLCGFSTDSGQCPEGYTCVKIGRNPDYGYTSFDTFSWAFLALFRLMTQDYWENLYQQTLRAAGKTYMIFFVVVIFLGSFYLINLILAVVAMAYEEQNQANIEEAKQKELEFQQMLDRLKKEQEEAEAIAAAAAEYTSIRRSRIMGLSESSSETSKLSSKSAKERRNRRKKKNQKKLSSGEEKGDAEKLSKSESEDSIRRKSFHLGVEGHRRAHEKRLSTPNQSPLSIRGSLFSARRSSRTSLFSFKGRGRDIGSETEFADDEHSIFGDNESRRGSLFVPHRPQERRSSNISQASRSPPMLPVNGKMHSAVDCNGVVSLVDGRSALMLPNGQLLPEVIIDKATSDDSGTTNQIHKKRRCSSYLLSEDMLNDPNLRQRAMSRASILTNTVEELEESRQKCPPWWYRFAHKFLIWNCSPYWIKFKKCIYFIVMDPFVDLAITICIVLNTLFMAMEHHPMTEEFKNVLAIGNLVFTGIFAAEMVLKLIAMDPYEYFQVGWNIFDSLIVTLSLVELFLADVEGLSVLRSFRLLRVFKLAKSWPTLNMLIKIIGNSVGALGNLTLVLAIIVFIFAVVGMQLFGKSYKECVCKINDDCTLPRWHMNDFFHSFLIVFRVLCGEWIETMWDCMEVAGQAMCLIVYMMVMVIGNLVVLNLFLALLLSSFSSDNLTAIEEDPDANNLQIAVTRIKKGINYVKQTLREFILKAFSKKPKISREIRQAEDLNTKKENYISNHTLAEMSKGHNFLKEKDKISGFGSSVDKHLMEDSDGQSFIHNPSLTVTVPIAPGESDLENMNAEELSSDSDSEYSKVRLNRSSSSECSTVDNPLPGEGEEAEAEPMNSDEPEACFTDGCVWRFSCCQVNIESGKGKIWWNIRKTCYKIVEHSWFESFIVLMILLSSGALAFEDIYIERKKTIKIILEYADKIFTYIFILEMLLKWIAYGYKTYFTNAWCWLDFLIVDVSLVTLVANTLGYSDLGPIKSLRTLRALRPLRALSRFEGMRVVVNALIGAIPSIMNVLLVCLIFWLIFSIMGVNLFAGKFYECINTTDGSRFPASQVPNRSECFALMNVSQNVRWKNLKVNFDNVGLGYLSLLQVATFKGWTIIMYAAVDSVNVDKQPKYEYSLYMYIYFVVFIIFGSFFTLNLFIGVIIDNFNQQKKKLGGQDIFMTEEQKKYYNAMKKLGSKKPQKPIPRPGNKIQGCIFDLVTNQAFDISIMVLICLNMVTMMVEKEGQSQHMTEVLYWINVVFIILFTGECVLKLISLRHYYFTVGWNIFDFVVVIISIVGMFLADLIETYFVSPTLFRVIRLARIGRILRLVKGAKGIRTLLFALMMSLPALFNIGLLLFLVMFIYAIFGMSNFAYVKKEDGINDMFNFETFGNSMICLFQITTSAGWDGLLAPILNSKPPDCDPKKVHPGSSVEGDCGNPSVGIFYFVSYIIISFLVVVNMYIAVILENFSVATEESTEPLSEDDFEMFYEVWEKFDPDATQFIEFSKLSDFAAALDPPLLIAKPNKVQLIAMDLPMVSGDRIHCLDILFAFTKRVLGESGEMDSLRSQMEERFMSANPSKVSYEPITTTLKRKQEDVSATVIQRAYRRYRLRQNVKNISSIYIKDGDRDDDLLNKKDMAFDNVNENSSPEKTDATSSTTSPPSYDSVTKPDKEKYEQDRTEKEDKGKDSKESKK

Sodium channel protein type 5 subunit alpha, sequence (Q14524 whole entry): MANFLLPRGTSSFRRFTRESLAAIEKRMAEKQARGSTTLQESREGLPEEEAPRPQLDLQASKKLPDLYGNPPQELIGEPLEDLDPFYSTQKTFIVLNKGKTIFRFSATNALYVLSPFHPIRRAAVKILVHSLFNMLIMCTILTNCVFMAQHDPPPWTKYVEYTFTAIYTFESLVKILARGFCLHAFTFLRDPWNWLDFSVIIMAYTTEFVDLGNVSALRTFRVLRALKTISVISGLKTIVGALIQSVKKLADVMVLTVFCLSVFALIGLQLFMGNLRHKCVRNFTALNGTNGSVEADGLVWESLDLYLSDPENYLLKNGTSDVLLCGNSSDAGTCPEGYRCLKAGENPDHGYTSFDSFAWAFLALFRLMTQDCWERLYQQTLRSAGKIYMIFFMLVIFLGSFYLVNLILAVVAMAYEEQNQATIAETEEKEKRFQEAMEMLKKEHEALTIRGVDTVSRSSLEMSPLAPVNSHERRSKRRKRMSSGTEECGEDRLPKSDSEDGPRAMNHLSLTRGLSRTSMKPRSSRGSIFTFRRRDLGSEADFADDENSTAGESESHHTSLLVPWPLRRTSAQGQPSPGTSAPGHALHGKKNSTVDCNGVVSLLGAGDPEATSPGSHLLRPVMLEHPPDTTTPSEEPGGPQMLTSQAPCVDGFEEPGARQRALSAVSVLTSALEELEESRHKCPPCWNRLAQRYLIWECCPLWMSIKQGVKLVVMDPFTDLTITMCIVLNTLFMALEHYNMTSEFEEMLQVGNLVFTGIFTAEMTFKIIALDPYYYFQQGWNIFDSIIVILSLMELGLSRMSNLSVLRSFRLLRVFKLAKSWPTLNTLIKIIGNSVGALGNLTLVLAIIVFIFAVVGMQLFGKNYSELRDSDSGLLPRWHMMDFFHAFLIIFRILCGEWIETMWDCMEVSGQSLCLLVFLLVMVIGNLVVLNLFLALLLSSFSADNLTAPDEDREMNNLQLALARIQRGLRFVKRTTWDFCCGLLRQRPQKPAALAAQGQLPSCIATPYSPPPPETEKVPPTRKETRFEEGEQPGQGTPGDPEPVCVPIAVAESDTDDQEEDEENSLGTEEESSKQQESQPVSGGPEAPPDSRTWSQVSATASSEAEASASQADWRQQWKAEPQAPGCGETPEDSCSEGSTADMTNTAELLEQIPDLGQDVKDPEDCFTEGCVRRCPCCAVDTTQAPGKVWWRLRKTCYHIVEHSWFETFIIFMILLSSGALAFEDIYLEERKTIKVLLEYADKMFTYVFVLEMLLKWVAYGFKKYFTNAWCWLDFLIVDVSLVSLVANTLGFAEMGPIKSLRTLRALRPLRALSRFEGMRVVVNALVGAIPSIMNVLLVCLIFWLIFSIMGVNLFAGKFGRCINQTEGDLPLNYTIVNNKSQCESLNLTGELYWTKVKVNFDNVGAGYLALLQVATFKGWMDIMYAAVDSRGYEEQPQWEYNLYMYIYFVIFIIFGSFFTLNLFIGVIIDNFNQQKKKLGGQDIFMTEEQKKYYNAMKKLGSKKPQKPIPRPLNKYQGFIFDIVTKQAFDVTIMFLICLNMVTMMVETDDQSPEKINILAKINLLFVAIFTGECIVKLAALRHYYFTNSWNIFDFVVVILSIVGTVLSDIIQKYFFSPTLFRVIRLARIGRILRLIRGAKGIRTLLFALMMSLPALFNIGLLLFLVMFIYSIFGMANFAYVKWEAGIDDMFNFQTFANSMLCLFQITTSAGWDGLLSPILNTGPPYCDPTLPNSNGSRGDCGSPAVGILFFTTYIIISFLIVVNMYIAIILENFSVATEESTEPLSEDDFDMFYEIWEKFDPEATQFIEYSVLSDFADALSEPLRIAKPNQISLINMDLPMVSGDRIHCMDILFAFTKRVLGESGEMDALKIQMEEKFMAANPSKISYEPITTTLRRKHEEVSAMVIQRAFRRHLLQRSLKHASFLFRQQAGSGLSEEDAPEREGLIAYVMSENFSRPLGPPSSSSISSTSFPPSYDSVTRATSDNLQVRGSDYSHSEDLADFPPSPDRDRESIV

SMILES | IC50 [1] [nM] | IC50 [2] [nM]
CC[C@H](C)[C@@H]1NC(=O)[C@@H]2CSSC[C@@H]3NC(=O)[C@H](C(C)C)NC(=O)[C@H](CC(C)C)NC(=O)[C@H](CC(N)=O)NC(=O)[C@@H]4CCCN4C(=O)[C@H](CCCNC(=N)N)NC(=O)[C@H](CSSC[C@H](NC(=O)[C@@H](N)CC(=O)O)C(=O)N[C@@H](CC(C)C)C(=O)NCC(=O)N[C@@H](Cc4ccccc4)C(=O)N[C@@H](CCSC)C(=O)N[C@@H](CCCNC(=N)N)C(=O)N[C@@H](CCCCN)C(=O)N2)NC(=O)[C@H](CSSC[C@@H](C(=O)N[C@@H](CCCNC(=N)N)C(=O)N[C@@H](Cc2ccc(O)cc2)C(=O)N[C@H](C(=O)N[C@@H](Cc2ccccc2)C(N)=O)C(C)C)NC(=O)[C@H](Cc2c[nH]c4ccccc24)NC(=O)[C@H](CCCCN)NC(=O)[C@H](Cc2cnc[nH]2)NC(=O)[C@H]([C@@H](C)O)NC(=O)[C@H](CCCNC(=N)N)NC(=O)[C@H](CO)NC3=O)NC(=O)[C@H](CCCCN)NC(=O)[C@H](CC(=O)O)NC(=O)[C@H](CC(N)=O)NC(=O)[C@H](CC(=O)O)NC(=O)[C@@H]2CCCN2C1=O (H-DCLGFMRKCIPDNDKCCRPNLVCSRTHKWCRYVF-NH2; disulfide 2-17, 9-23, 16-30) | > 5000 | 950
CC[C@H](C)[C@@H]1NC(=O)[C@@H]2CSSC[C@@H]3NC(=O)[C@H](C(C)C)NC(=O)[C@H](CC(C)C)NC(=O)[C@H](CC(N)=O)NC(=O)[C@@H]4CCCN4C(=O)[C@H](CCCNC(=N)N)NC(=O)[C@H](CSSC[C@H](NC(=O)[C@@H](N)CC(=O)O)C(=O)N[C@@H](CC(C)C)C(=O)NCC(=O)N[C@@H](Cc4ccccc4)C(=O)N[C@@H](CCSC)C(=O)N[C@@H](CCCNC(=N)N)C(=O)N[C@@H](CCCCN)C(=O)N2)NC(=O)[C@H](CSSC[C@@H](C(=O)N[C@@H](CCCCN)C(N)=O)NC(=O)[C@H](Cc2c[nH]c4ccccc24)NC(=O)[C@H](CCCCN)NC(=O)[C@H](Cc2cnc[nH]2)NC(=O)[C@H]([C@@H](C)O)NC(=O)[C@H](CCCNC(=N)N)NC(=O)[C@H](CO)NC3=O)NC(=O)[C@H](CCCCN)NC(=O)[C@H](CC(=O)O)NC(=O)[C@H](CC(N)=O)NC(=O)[C@H](CC(=O)O)NC(=O)[C@@H]2CCCN2C1=O (H-DCLGFMRKCIPDNDKCCRPNLVCSRTHKWCK-NH2; disulfide 2-17, 9-23, 16-30) | > 5000 | > 5000
CC[C@H](C)[C@@H]1NC(=O)[C@@H]2CSSC[C@@H]3NC(=O)[C@H](C(C)C)NC(=O)[C@H](CC(C)C)NC(=O)[C@H](CC(N)=O)NC(=O)[C@@H]4CCCN4C(=O)[C@H](CCCNC(=N)N)NC(=O)[C@H](CSSC[C@H](NC(=O)[C@@H](N)CC(=O)O)C(=O)N[C@@H](CC(C)C)C(=O)NCC(=O)N[C@@H](Cc4ccccc4)C(=O)N[C@@H](CCSC)C(=O)N[C@@H](CCCNC(=N)N)C(=O)N[C@@H](CCCCN)C(=O)N2)NC(=O)[C@H](CSSC[C@@H](C(=O)N[C@@H](CCCCN)C(=O)N[C@@H](Cc2ccc(O)cc2)C(=O)N[C@H](C(=O)N[C@@H](Cc2ccccc2)C(=O)N[C@@H](CCCNC(=N)N)C(N)=O)C(C)C)NC(=O)[C@H](Cc2c[nH]c4ccccc24)NC(=O)[C@H](CCCCN)NC(=O)[C@H](Cc2cnc[nH]2)NC(=O)[C@H]([C@@H](C)O)NC(=O)[C@H](CCCNC(=N)N)NC(=O)[C@H](CO)NC3=O)NC(=O)[C@H](CCCCN)NC(=O)[C@H](CC(=O)O)NC(=O)[C@H](CC(N)=O)NC(=O)[C@H](CC(=O)O)NC(=O)[C@@H]2CCCN2C1=O | > 5000 | 130
CC[C@H](C)[C@@H]1NC(=O)[C@@H]2CSSC[C@@H]3NC(=O)[C@H](C(C)C)NC(=O)[C@H](CC(C)C)NC(=O)[C@H](CC(N)=O)NC(=O)[C@@H]4CCCN4C(=O)[C@H](CCCNC(=N)N)NC(=O)[C@H](CSSC[C@H](NC(=O)[C@@H](N)CC(=O)O)C(=O)N[C@@H](CC(C)C)C(=O)NCC(=O)N[C@@H](Cc4ccccc4)C(=O)N[C@@H](CCSC)C(=O)N[C@@H](CCCNC(=N)N)C(=O)N[C@@H](CCCCN)C(=O)N2)NC(=O)[C@H](CSSC[C@@H](C(=O)N[C@@H](CCCCN)C(=O)N[C@@H](Cc2ccc(O)cc2)C(=O)N[C@H](C(=O)N[C@@H](Cc2ccccc2)C(N)=O)C(C)C)NC(=O)[C@H](Cc2c[nH]c4ccccc24)NC(=O)[C@H](CCCCN)NC(=O)[C@H](Cc2cccc4ccccc24)NC(=O)[C@H]([C@@H](C)O)NC(=O)[C@H](CCCNC(=N)N)NC(=O)[C@H](CO)NC3=O)NC(=O)[C@H](CCCCN)NC(=O)[C@H](CC(=O)O)NC(=O)[C@H](CC(N)=O)NC(=O)[C@H](CC(=O)O)NC(=O)[C@@H]2CCCN2C1=O (H-DCLGFMRKCIPDNDKCCRPNLVCSRT[1Nal]KWCKYVF-NH2; disulfide 2-17, 9-23, 16-30) | 900 | 250
CC[C@H](C)[C@@H]1NC(=O)[C@@H]2CSSC[C@@H]3NC(=O)[C@H](C(C)C)NC(=O)[C@H](CC(C)C)NC(=O)[C@H](CC(N)=O)NC(=O)[C@@H]4CCCN4C(=O)[C@H](CCCNC(=N)N)NC(=O)[C@H](CSSC[C@H](NC(=O)[C@@H](N)CC(=O)O)C(=O)N[C@@H](CC(C)C)C(=O)NCC(=O)N[C@@H](Cc4ccccc4)C(=O)N[C@@H](CCSC)C(=O)N[C@@H](CCCNC(=N)N)C(=O)N[C@@H](CCCCN)C(=O)N2)NC(=O)[C@H](CSSC[C@@H](C(=O)N[C@@H](CCCCN)C(=O)N[C@@H](Cc2ccc(O)cc2)C(=O)N[C@H](C(=O)N[C@@H](Cc2c[nH]c4ccccc24)C(N)=O)C(C)C)NC(=O)[C@H](Cc2c[nH]c4ccccc24)NC(=O)[C@H](CCCCN)NC(=O)[C@H](Cc2c[nH]cn2)NC(=O)[C@H]([C@@H](C)O)NC(=O)[C@H](CCCNC(=N)N)NC(=O)[C@H](CO)NC3=O)NC(=O)[C@H](CCCCN)NC(=O)[C@H](CC(=O)O)NC(=O)[C@H](CC(N)=O)NC(=O)[C@H](CC(=O)O)NC(=O)[C@@H]2CCCN2C1=O (H-DCLGFMRKCIPDNDKCCRPNLVCSRTHKWCKYVW-NH2; disulfide 2-17, 9-23, 16-30) | > 5000 | 270
CC[C@H](C)[C@@H]1NC(=O)[C@@H]2CSSC[C@@H]3NC(=O)[C@H](C(C)C)NC(=O)[C@H](CC(C)C)NC(=O)[C@H](CC(N)=O)NC(=O)[C@@H]4CCCN4C(=O)[C@H](CCCNC(=N)N)NC(=O)[C@H](CSSC[C@H](NC(=O)[C@@H](N)CC(=O)O)C(=O)N[C@@H](CC(C)C)C(=O)NCC(=O)N[C@@H](Cc4ccccc4)C(=O)N[C@@H](CCSC)C(=O)N[C@@H](CCCNC(=N)N)C(=O)N[C@@H](CCCCN)C(=O)N2)NC(=O)[C@H](CSSC[C@@H](C(=O)N[C@@H](CCCCN)C(=O)N[C@@H](Cc2ccc(O)cc2)C(=O)N[C@H](C(=O)N[C@@H](Cc2ccccc2)C(N)=O)C(C)C)NC(=O)[C@H](Cc2c[nH]c4ccccc24)NC(=O)[C@H](CCCNC(=N)N)NC(=O)[C@H](Cc2cnc[nH]2)NC(=O)[C@H]([C@@H](C)O)NC(=O)[C@H](CCCNC(=N)N)NC(=O)[C@H](CO)NC3=O)NC(=O)[C@H](CCCCN)NC(=O)[C@H](CC(=O)O)NC(=O)[C@H](CC(N)=O)NC(=O)[C@H](CC(=O)O)NC(=O)[C@@H]2CCCN2C1=O | > 5000 | 90
CC[C@H](C)[C@@H]1NC(=O)[C@@H]2CSSC[C@@H]3NC(=O)[C@H](C(C)C)NC(=O)[C@H](CC(C)C)NC(=O)[C@H](CC(N)=O)NC(=O)[C@@H]4CCCN4C(=O)[C@H](CCCNC(=N)N)NC(=O)[C@H](CSSC[C@H](NC(=O)[C@@H](N)CC(=O)O)C(=O)N[C@@H](CC(C)C)C(=O)NCC(=O)N[C@@H](Cc4ccccc4)C(=O)N[C@@H](CCSC)C(=O)N[C@@H](CCCNC(=N)N)C(=O)N[C@@H](CCCCN)C(=O)N2)NC(=O)[C@H](CSSC[C@@H](C(=O)N[C@@H](CCCCN)C(=O)N[C@@H](Cc2ccc(O)cc2)C(=O)N[C@H](C(=O)N[C@@H](Cc2ccccc2)C(N)=O)C(C)C)NC(=O)[C@H](Cc2c[nH]c4ccccc24)NC(=O)[C@H](CCCCN)NC(=O)[C@H](CCCNC(=N)N)NC(=O)[C@H]([C@@H](C)O)NC(=O)[C@H](CCCNC(=N)N)NC(=O)[C@H](CO)NC3=O)NC(=O)[C@H](CCCCN)NC(=O)[C@H](CC(=O)O)NC(=O)[C@H](CC(N)=O)NC(=O)[C@H](CC(=O)O)NC(=O)[C@@H]2CCCN2C1=O (H-DCLGFMRKCIPDNDKCCRPNLVCSRTRKWCKYVF-NH2; disulfide 2-17, 9-23, 16-30) | > 5000 | 450
CC[C@H](C)[C@@H]1NC(=O)[C@@H]2CSSC[C@@H]3NC(=O)[C@H](C(C)C)NC(=O)[C@H](CC(C)C)NC(=O)[C@H](CC(N)=O)NC(=O)[C@@H]4CCCN4C(=O)[C@H](CCCNC(=N)N)NC(=O)[C@H](CSSC[C@H](NC(=O)[C@@H](N)CC(=O)O)C(=O)N[C@@H](CC(C)C)C(=O)NCC(=O)N[C@@H](Cc4ccccc4)C(=O)N[C@@H](CCSC)C(=O)N[C@@H](CCCNC(=N)N)C(=O)N[C@@H](CCCCN)C(=O)N2)NC(=O)[C@H](CSSC[C@@H](C(=O)N[C@@H](CCCCN)C(=O)N[C@@H](Cc2ccc(O)cc2)C(=O)N[C@H](C(=O)N[C@@H](Cc2ccccc2)C(N)=O)C(C)C)NC(=O)[C@H](Cc2c[nH]c4ccccc24)NC(=O)[C@H](CCCCN)NC(=O)[C@H](Cc2cnc[nH]2)NC(=O)[C@H](CCCNC(=N)N)NC(=O)[C@H](CCCNC(=N)N)NC(=O)[C@H](CO)NC3=O)NC(=O)[C@H](CCCCN)NC(=O)[C@H](CC(=O)O)NC(=O)[C@H](CC(N)=O)NC(=O)[C@H](CC(=O)O)NC(=O)[C@@H]2CCCN2C1=O (H-DCLGFMRKCIPDNDKCCRPNLVCSRRHKWCKYVF-NH2; disulfide 2-17, 9-23, 16-30) | 3500 | 40
